Each structure is given as a SMILES string.

Test system in the first data set: not listed separately
Kind of data set: Selectivity index, ratio of CC50 for rat L6 cells to EC50 for Trypanosoma cruzi strain CL Brener epimastigotes. Format: toxicity. The conditions noted are these: read-out: Ratio CC50/EC50.
Turning to `O=C(CN1C(=O)N(Cc2ccccc2)C2(CCCc3ccccc32)C1=O)NO` (stereo not drawn), the selectivity ratio turned out to be 3.
Turning to `CN1C(=O)N(CC(=O)NO)C(=O)C12CCCCc1ccccc12` (stereo not drawn), the selectivity ratio was found to be 2.
Still for that read-out and setting: under `O=C(CN1C(=O)N(Cc2ccccc2)C2(CCc3ccccc32)C1=O)NO` (stereo not drawn) stands 4; under `O=C(CN1C(=O)N(Cc2ccccc2)C2(CCCCc3ccccc32)C1=O)NO` (stereo not drawn), 16.

Another data set concerns Trypanosoma cruzi. Put plainly: Antitrypanosomal activity against Trypanosoma cruzi strain CL Brener epimastigotes form assessed as inhibition of growth incubated for 4 days by resazurin dye based fluorescence assay. Format: functional, organism-based. To be noted: 96 h.
As for `O=C(CN1C(=O)N(Cc2ccccc2)C2(CCCc3ccccc32)C1=O)NO` (stereo not drawn), the EC50 stood at 960 nM and the 90% effect concentration (EC90) is 1710 nM.
As to `CN1C(=O)N(CC(=O)NO)C(=O)C12CCc1ccccc12` (stereo not drawn), the half-maximal effective concentration (EC50) was > 30000 nM.
Still for that read-out and setting: under `O=C1NC(=O)C2(CCc3ccccc32)N1` (stereo not drawn) stands > 500000 nM.
Regarding `CN1C(=O)N(CC(=O)NO)C(=O)C12CCCCc1ccccc12` (stereo not drawn), the EC50 amounted to 10600 nM and the EC90 was 15300 nM.
The corresponding values for `O=C(CN1C(=O)N(Cc2ccccc2)C2(CCc3ccccc32)C1=O)NO` (stereo not drawn) are 1700 nM and 3010 nM.
Taken in the same sequence, the figures for `O=C(CN1C(=O)N(Cc2ccccc2)C2(CCCCc3ccccc32)C1=O)NO` (stereo not drawn) were 495 nM and 940 nM.

Test system in another data set: not listed separately
Put plainly: Selectivity index, ratio of CC50 for human Huh5.2 cells to EC50 for HCV genotype 4a ED43. Format: toxicity. To be noted: read-out: Ratio CC50/EC50. Summed up:
(§1)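 Viability read as intracellular ATP, not MTT: 10^4 Huh5-2 cells/well, after 24 h exposed to compounds 72 h at 37 °C, 5% CO2, lysed, luminescent ATP kit read, ATP normalized to protein. CC50 versus DMSO control via nonlinear regression of log concentration; mean ± SD of three independent experiments in triplicate. SI = CC50/EC50.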
Consider `O=C(CN1C(=O)N(Cc2ccccc2)C2(CCCc3ccccc32)C1=O)NO` (stereo not drawn), for which the selectivity ratio is 127.
The same measure, in the same setting: the same measure for `CN1C(=O)N(CC(=O)NO)C(=O)C12CCc1ccccc12` (stereo not drawn): 128; for `CN1C(=O)N(CC(=O)NO)C(=O)C12CCCCc1ccccc12` (stereo not drawn): 1020.
The same measure, in the same setting: under `O=C(CN1C(=O)N(Cc2ccccc2)C2(CCc3ccccc32)C1=O)NO` (stereo not drawn) stands 54; under `O=C(CN1C(=O)N(Cc2ccccc2)C2(CCCCc3ccccc32)C1=O)NO` (stereo not drawn), 45.

For another data set, the system named is Trypanosoma brucei. Put plainly: Antitrypanosomal activity against Trypanosoma brucei 221 bloodstream form assessed as inhibition of growth incubated for 4 days by resazurin dye based fluorescence assay. Format: functional, organism-based. The conditions noted are these: Trypanosoma brucei, 221, 96 h.
As for `O=C(CN1C(=O)CNC2(CCCCCC2)C1=O)NO`, the concentration giving a half-maximal response (EC50) was determined as 1870 nM and the EC90 worked out at 2530 nM.
Taken in the same sequence, the figures for `O=C(CN1C(=O)N(Cc2ccccc2)C2(CCCc3ccccc32)C1=O)NO` (stereo not drawn) were 50 nM and 77 nM.
Taken in the same sequence, the figures for `CN1C(=O)N(CC(=O)NO)C(=O)C12CCc1ccccc12` (stereo not drawn) were 1220 nM and 1930 nM.
As to `O=C1NC(=O)C2(CCc3ccccc32)N1` (stereo not drawn), the EC50 was > 50000 nM.
For the molecule `CN1C(=O)N(CC(=O)NO)C(=O)C12CCCCc1ccccc12` (stereo not drawn), the EC50 stood at 230 nM and the EC90 amounted to 300 nM.
Taken in the same sequence, the figures for `O=C(CN1C(=O)N(Cc2ccccc2)C2(CCc3ccccc32)C1=O)NO` (stereo not drawn) were 101 nM and 192 nM.
As to `O=C(CN1C(=O)N(Cc2ccccc2)C2(CCCCc3ccccc32)C1=O)NO` (stereo not drawn), the concentration giving a half-maximal response (EC50) worked out at 13 nM and the EC90 amounted to 18 nM.

Test system in a further data set: not listed separately
Kind of data set: Cytotoxicity against rat L6 cells assessed as reduction in cell viability incubated for 6 days by resazurin dye based fluorescence assay.
Settings: not given
A digest of the protocol:
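Rat skeletal myoblast L6 cells seeded in triplicate at 1 × 10⁴ mL⁻¹ in growth medium containing a range of compound concentrations, 6 days at 37 °C; resazurin added, 8 h further, fluorescence read. CC50 = concentration giving 50% growth inhibition; mean of triplicate experiments ± SEM.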
Consider `O=C(CN1C(=O)N(Cc2ccccc2)C2(CCCc3ccccc32)C1=O)NO` (stereo not drawn), for which the CC50 at 144 h is 3.17 µM.
On the same count and under the same terms, the same measure for `CN1C(=O)N(CC(=O)NO)C(=O)C12CCc1ccccc12` (stereo not drawn): 550 µM.
Still for that read-out and setting: under `O=C1NC(=O)C2(CCc3ccccc32)N1` (stereo not drawn) stands > 500 µM; under `CN1C(=O)N(CC(=O)NO)C(=O)C12CCCCc1ccccc12` (stereo not drawn), 16.4 µM; under `O=C(CN1C(=O)N(Cc2ccccc2)C2(CCc3ccccc32)C1=O)NO` (stereo not drawn), 6.27 µM.
In the case of `O=C(CN1C(=O)N(Cc2ccccc2)C2(CCCCc3ccccc32)C1=O)NO` (stereo not drawn), the CC50 at 144 h is 7.85 µM.

Test system in another data set: not listed separately
Kind of data set: Selectivity index, ratio of CC50 for human Huh5.2 cells to EC50 for HCV genotype 1b Con1. To be noted: read-out: Ratio CC50/EC50. In kind it is toxicity. A digest of the protocol:
as §1
Regarding `O=C(CN1C(=O)N(Cc2ccccc2)C2(CCCc3ccccc32)C1=O)NO` (stereo not drawn), the selectivity ratio was 28.
Same read-out and setting: under `CN1C(=O)N(CC(=O)NO)C(=O)C12CCc1ccccc12` (stereo not drawn) stands 19; under `CN1C(=O)N(CC(=O)NO)C(=O)C12CCCCc1ccccc12` (stereo not drawn), 95.
The same measure, in the same setting: the same measure for `O=C(CN1C(=O)N(Cc2ccccc2)C2(CCc3ccccc32)C1=O)NO` (stereo not drawn): 34; for `O=C(CN1C(=O)N(Cc2ccccc2)C2(CCCCc3ccccc32)C1=O)NO` (stereo not drawn): 5; for `O=C1Cn2c(cc3ccccc32)C(=O)N1O`: > 1.6.

The subject of another data set is Hepatitis C virus. Kind of data set: Antiviral activity against HCV genotype 1b Con1 infected in human HuH5.2 cells assessed as reduction in viral replication incubated for 3 days by luciferase reporter gene assay. Format: functional, organism-based, Hepacivirus hominis. The conditions noted are these: subtype 1b Con1, Huh-5-2, 72 h. A digest of the protocol:
(§2)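 Stable subgenomic replicon cell lines (Huh5-2 HCV 1b Con1 firefly luciferase; Huh7.5-3a S52, Huh7.5-4a ED43; Huh7-D2 DENV2 16681 Renilla luciferase) seeded 1×10^4 cells/well, 24 h at 37 °C, then serial compound dilutions in complete DMEM without G418 for 3 days at 37 °C. Lysate F-Luc or R-Luc (12 μM coelenterazine, pH 7.4 buffer) normalized to Bradford protein, expressed as % of DMSO control. EC50 from nonlinear regression of log concentration.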
As to `O=C(CN1C(=O)N(Cc2ccccc2)C2(CCCc3ccccc32)C1=O)NO` (stereo not drawn), the concentration giving a half-maximal response (EC50) is 320 nM.
On the same count and under the same terms, the same measure for `CN1C(=O)N(CC(=O)NO)C(=O)C12CCc1ccccc12` (stereo not drawn): 1410 nM; for `O=C1NC(=O)C2(CCc3ccccc32)N1` (stereo not drawn): > 10000 nM; for `CN1C(=O)N(CC(=O)NO)C(=O)C12CCCCc1ccccc12` (stereo not drawn): 1180 nM.
Consider `O=C(CN1C(=O)N(Cc2ccccc2)C2(CCc3ccccc32)C1=O)NO` (stereo not drawn), for which the half-maximal effective concentration (EC50) turned out to be 220 nM.
Still for that read-out and setting: under `O=C(CN1C(=O)N(Cc2ccccc2)C2(CCCCc3ccccc32)C1=O)NO` (stereo not drawn) stands 1000 nM.
`O=C1Cn2c(cc3ccccc32)C(=O)N1O`: the EC50 came to 126000 nM.

Test system in a further data set: not listed separately
Kind of data set: Selectivity index, ratio of CC50 for rat L6 cells to EC50 for Trypanosoma brucei 221 bloodstream form. In kind it is toxicity. To be noted: read-out: Ratio CC50/EC50. Summed up: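 T. brucei strain 221 bloodstream forms in modified Iscove's medium diluted to 2.5 × 10⁴ mL⁻¹, eight-point concentration curves at 37 °C; resazurin added after 48 h, further 16 h incubation; fluorescence at excitation 545 nm, emission 590 nm. EC50 and EC90 from triplicate experiments. SI = L6 CC50/EC50.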
In the case of `O=C(CN1C(=O)N(Cc2ccccc2)C2(CCCc3ccccc32)C1=O)NO` (stereo not drawn), the selectivity ratio stood at 63.
For the molecule `CN1C(=O)N(CC(=O)NO)C(=O)C12CCc1ccccc12` (stereo not drawn), the selectivity ratio is 451.
Still for that read-out and setting: under `CN1C(=O)N(CC(=O)NO)C(=O)C12CCCCc1ccccc12` (stereo not drawn) stands 71.
The same measure, in the same setting: the same measure for `O=C(CN1C(=O)N(Cc2ccccc2)C2(CCc3ccccc32)C1=O)NO` (stereo not drawn): 62; for `O=C(CN1C(=O)N(Cc2ccccc2)C2(CCCCc3ccccc32)C1=O)NO` (stereo not drawn): 604.

The next data set concerns Hepatitis C virus. Kind of data set: Antiviral activity against HCV genotype 4a ED43 infected in human HuH7.5 cells assessed as reduction in viral replication incubated for 3 days by luciferase reporter gene assay. Format: functional, organism-based, Hepacivirus hominis. The conditions noted are these: subtype 4a ED43, Huh7.5, 72 h. Summed up:
as §2
Turning to `O=C(CN1C(=O)N(Cc2ccccc2)C2(CCCc3ccccc32)C1=O)NO` (stereo not drawn), the EC50 is 70 nM.
On to `CN1C(=O)N(CC(=O)NO)C(=O)C12CCc1ccccc12` (stereo not drawn), for which the EC50 came to 210 nM.
Still for that read-out and setting: the same measure for `CN1C(=O)N(CC(=O)NO)C(=O)C12CCCCc1ccccc12` (stereo not drawn): 110 nM; for `O=C(CN1C(=O)N(Cc2ccccc2)C2(CCc3ccccc32)C1=O)NO` (stereo not drawn): 140 nM.
Same read-out and setting: under `O=C(CN1C(=O)N(Cc2ccccc2)C2(CCCCc3ccccc32)C1=O)NO` (stereo not drawn) stands 120 nM.

Test system in the next data set: not listed separately
Kind of data set: Cytotoxicity against human HuH5.2 cells assessed as reduction in cell viability incubated for 72 hrs by measuring intracellular ATP levels.
Settings: not given
Consider `O=C(CN1C(=O)N(Cc2ccccc2)C2(CCCc3ccccc32)C1=O)NO` (stereo not drawn), for which the half-maximal cytotoxic concentration (CC50) at 72 h worked out at 8.9 µM.
The same measure, in the same setting: under `CN1C(=O)N(CC(=O)NO)C(=O)C12CCc1ccccc12` (stereo not drawn) stands 26.9 µM; under `O=C1NC(=O)C2(CCc3ccccc32)N1` (stereo not drawn), > 10 µM; under `CN1C(=O)N(CC(=O)NO)C(=O)C12CCCCc1ccccc12` (stereo not drawn), 112 µM.
Still for that read-out and setting: the same measure for `O=C(CN1C(=O)N(Cc2ccccc2)C2(CCc3ccccc32)C1=O)NO` (stereo not drawn): 7.53 µM; for `O=C(CN1C(=O)N(Cc2ccccc2)C2(CCCCc3ccccc32)C1=O)NO` (stereo not drawn): 5.45 µM; for `O=C1Cn2c(cc3ccccc32)C(=O)N1O`: > 200 µM.

For the origin of these results see ChEMBL document CHEMBL4373658, “Scaffold hybridization strategy towards potent hydroxamate-based inhibitors of Flaviviridae viruses and Trypanosoma species” (Medchemcomm, 2019).
